Consider one molecule from PMC5102769 (Neurobiology of disease, 2016).

The experiment has as its target T1, ENT1 (Mus musculus, UniProt Q9JIM1).
T1 sequence (Q9JIM1 1-460): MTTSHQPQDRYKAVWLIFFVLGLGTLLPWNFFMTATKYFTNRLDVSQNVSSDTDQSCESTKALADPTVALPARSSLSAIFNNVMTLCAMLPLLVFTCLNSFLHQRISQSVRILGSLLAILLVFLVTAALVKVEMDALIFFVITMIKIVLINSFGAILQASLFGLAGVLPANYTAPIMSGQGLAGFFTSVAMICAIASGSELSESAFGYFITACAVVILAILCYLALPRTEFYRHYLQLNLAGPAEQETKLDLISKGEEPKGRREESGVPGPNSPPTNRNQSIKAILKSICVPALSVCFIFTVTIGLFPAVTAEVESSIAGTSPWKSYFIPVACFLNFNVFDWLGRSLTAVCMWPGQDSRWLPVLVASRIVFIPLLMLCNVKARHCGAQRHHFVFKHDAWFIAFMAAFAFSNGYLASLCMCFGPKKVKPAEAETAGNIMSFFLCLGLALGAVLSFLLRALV
In kind it is binding. Particulars: striatum; for Kd: read-out: KD (affinity). An outline of the steps:
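Striata from 12-month-old heterozygous zQ175 and WT littermate mice were homogenized in 50 mM Tris-HCl pH 7.4 with protease inhibitors, then membranes were pelleted at 100,000 g (45 min, 4°C) and washed twice. Membranes (0.2 mg protein/ml) were incubated with increasing [3H]NBTI in 50 mM Tris-HCl pH 7.4 with 2 I.U./ml adenosine deaminase. Unlabeled NBTI defined non-specific binding. Bound ligand was separated by rapid filtration and counted by scintillation. n = 8–10/group, means ± S.E.M.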

Where two headings read alike, the source gives them in different places.

With `O=[N+]([O-])c1ccc(CSc2ncnc3c2ncn3[C@@H]2O[C@H](CO)[C@@H](O)[C@H]2O)cc1` [[^3H]NBTI, [^3H]-S-(4-Nitrobenzyl)-6-thioinosine], under “WT littermates of zQ175 mice”, the “Bmax (number of binding sites)” value is on record as 0.27 ± 0.03 pmol/mg of protein and the equilibrium dissociation constant (Kd) (as a rule, the equilibrium constant for the complex coming apart) worked out at 110 ± 10 pM. Under “zQ175 mice (HET, 12-month old)”, the Kd is 110 ± 30 pM and the “Bmax (number of binding sites)” value amounted to 0.35 ± 0.02 pmol/mg protein.
